Data from ChEMBL document CHEMBL5385966, “Synthesis and biological evaluation of new naphthalimide-thiourea derivatives as potent antimicrobial agents active against multidrug-resistant Staphylococcus aureus and Mycobacterium tuberculosis” (RSC Med Chem, 2024).
Converted amounts (≈) assume the structure as drawn. The source made the active and inactive calls. No cut-off for these calls is given here.

What was measured:
Staphylococcus aureus = assay: Antibacterial activity against Staphylococcus aureus ATCC 29213 assessed as bacterial growth inhibition incubated for 16 to 18 hrs by CLSI based antibiotic susceptibility testing method; type: functional; conditions: time 16-18 hrs
How it was run: (§1)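 Broth microdilution in cation-adjusted Mueller-Hinton broth. Compounds were tested at […], with levofloxacin as reference and medium-only controls. Plates were incubated at 37 °C for 16-18 h. MIC was the lowest concentration with no visible growth; three independent determinations, each in duplicate.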

[1] = test system: Mycobacterium tuberculosis; assay: Antimycobacterial activity against Mycobacterium tuberculosis H37Rv ATCC 27294 assessed as bacterial growth inhibition incubated for 7 days by resazurin dye based broth microdilution method; type: functional; conditions: H37Rv ATCC 27294, 168 h, time 7 day
How it was run: (§2)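 Broth microdilution in Middlebrook 7H9 with 10% ADC-Tween-80 (0.2% glycerol, 0.05% Tween-80), inoculum ~10⁶ cfu/mL. Compounds came from 10 mg/mL DMSO stocks and were tested as two-fold serial dilutions at 37 °C, 7 days for M. tuberculosis H37Rv and 72 h for NTM. Growth was read visually with PrestoBlue resazurin dye; MIC was the lowest concentration preventing growth. Triplicate determinations, each in duplicate.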

Escherichia coli = assay: Antibacterial activity against Escherichia coli ATCC 25922 assessed as bacterial growth inhibition incubated for 16 to 18 hrs by CLSI based antibiotic susceptibility testing method; type: functional, organism-based; conditions: time 16-18 hrs; how it was run: as §1
Klebsiella pneumoniae = assay: Antibacterial activity against Klebsiella pneumoniae BAA 1705 assessed as bacterial growth inhibition incubated for 16 to 18 hrs by CLSI based antibiotic susceptibility testing method; type: functional, organism-based; conditions: time 16-18 hrs; how it was run: as §1
Acinetobacter baumannii = assay: Antibacterial activity against Acinetobacter baumannii BAA 1605 assessed as bacterial growth inhibition incubated for 16 to 18 hrs by CLSI based antibiotic susceptibility testing method; type: functional, organism-based; conditions: time 16-18 hrs; how it was run: as §1
Pseudomonas aeruginosa = assay: Antibacterial activity against Pseudomonas aeruginosa ATCC 27853 assessed as bacterial growth inhibition incubated for 16 to 18 hrs by CLSI based antibiotic susceptibility testing method; type: functional, organism-based; conditions: time 16-18 hrs; how it was run: as §1
[2] = test system: Mycobacteroides abscessus; assay: Antimycobacterial activity against Mycobacterium abscessus ATCC 19977 assessed as bacterial growth inhibition incubated for 72 hrs by resazurin dye based broth microdilution method; type: functional, organism-based; how it was run: as §2
[3] = test system: Mycolicibacterium fortuitum; assay: Antimycobacterial activity against Mycobacterium fortuitum ATCC 6841 assessed as bacterial growth inhibition incubated for 72 hrs by resazurin dye based broth microdilution method; type: functional, organism-based; how it was run: as §2
Mycobacteroides chelonae = assay: Antimycobacterial activity against Mycobacteroides chelonae ATCC 35752 assessed as bacterial growth inhibition incubated for 72 hrs by resazurin dye based broth microdilution method; type: functional, organism-based; how it was run: as §2

Row | SMILES | MIC (Staphylococcus aureus) [µg/mL] | MIC [1] [µg/mL] | growth inhibition (GI) (Escherichia coli) | growth inhibition (GI) (Klebsiella pneumoniae) | growth inhibition (GI) (Acinetobacter baumannii) | growth inhibition (GI) (Pseudomonas aeruginosa) | growth inhibition (GI) [2] | growth inhibition (GI) [3] | growth inhibition (GI) (Mycobacteroides chelonae)
1 | O=C(CN1C(=O)c2cccc3cccc(c23)C1=O)N1CCN(C(=S)Nc2ccccc2)CC1 | > 64 | 16 (≈ 34.9 µM) | inactive | inactive | inactive | inactive | inactive | inactive | inactive
2 | O=C1c2cccc3cccc(c23)C(=O)N1CCN1CCN(C(=S)Nc2ccc(Cl)c(Cl)c2)CC1 | > 64 | > 64 | inactive | inactive | inactive | inactive | inactive | inactive | inactive
3 | O=C(Nc1ccc(Cl)cc1)N1CCN(CCN2C(=O)c3cccc4cccc(c34)C2=O)CC1 | > 64 | 8 (≈ 17.3 µM) | inactive | inactive | inactive | inactive | inactive | inactive | inactive
4 | O=C1c2cccc3cccc(c23)C(=O)N1CCN1CCN(C(=S)Nc2ccc(Cl)cc2)CC1 | > 64 | > 64 | inactive | inactive | inactive | inactive | inactive | inactive | inactive
5 | O=C(Nc1ccccc1)N1CCN(CCN2C(=O)c3cccc4cccc(c34)C2=O)CC1 | 8 (≈ 18.7 µM) | 32 (≈ 74.7 µM) | inactive | inactive | inactive | inactive | inactive | inactive | inactive
6 | COc1ccc(NC(=S)N2CCN(C(=O)CN3C(=O)c4cccc5cccc(c45)C3=O)CC2)cc1 | > 64 | 64 (≈ 131 µM) | inactive | inactive | inactive | inactive | inactive | inactive | inactive
7 | O=C(CCN1C(=O)c2cccc3cccc(c23)C1=O)N1CCN(C(=S)Nc2ccccc2)CC1 | > 64 | 32 (≈ 67.7 µM) | inactive | inactive | inactive | inactive | inactive | inactive | inactive
